# How the values were obtained:
# Assay type in all cases: in vivo, Sprague Dawley rats
# [1] = system: rat knee osteoarthritis model; assay: Micro-CT analysis of OA knee joints; details: 6 weeks after injection
# Summary of the method: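 Hind limbs from OA rats (female, 12-week-old SD; ACL/MCL transection with medial meniscectomy) given 0.2 mL intra-articular injection 3 weeks post-surgery, or left uninjected. Harvested 6 weeks post-injection and formalin-fixed. Micro-CT: 80 kVp, 500 μA, 0.21 s scan, 30 calibrations, 30.74 mm fields of view. BMD measured at the lateral femoral condyle. OA graded semiquantitatively by osteophytes and joint destruction.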
# TIMP-1 = assay: Immunofluorescence staining of knee joint sections; details: 6 weeks after injection; diffuse positive staining in control
# Summary of the method: (§1)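 OA knees in female 12-week-old SD rats (ACL/MCL transection plus medial meniscectomy), injected intra-articularly with 0.2 mL at 3 weeks post-surgery, uninjected controls. Joints harvested 6 weeks post-injection and formalin-fixed. Sections immunostained for MMP-9, caspase-8, TIMP-1 and collagen II using Alexa Fluor 488/594 secondary antibodies, DAPI counterstain, then examined by fluorescence microscopy.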
# caspase-8 = assay: Immunofluorescence staining of knee joint sections; details: 6 weeks after injection; diffuse positive staining in control
# Summary of the method: as §1
# [2] = system: rat knee osteoarthritis model; assay: Histological analysis, modified Mankin scoring; details: 6 weeks after injection; scale 0–4; negative control 2.5±0.3
substance,measurement,setting,value
"Ac-KLDLKLDLKLDL-NH2 [SAP, Ac-KLDLKLDLKLDL-NH2]","bone mineral density (lateral femoral condyle, micro-CT)","[1]; control 1,067.0±12.2","1,033.3±17.4"
same,Number of animals in each osteoarthritis grade: Grade 1,[1]; micro-CT,1
same,Number of animals in each osteoarthritis grade: Grade 2,[1]; micro-CT,0
same,Number of animals in each osteoarthritis grade: Grade 3,[1]; micro-CT,2
same,Number of animals in each osteoarthritis grade: Grade 4,[1]; micro-CT,1
same,TIMP-1 immunofluorescence staining,TIMP-1,decreased expression
same,caspase-8 immunofluorescence staining,caspase-8,decreased expression
same,Alcian blue staining component of modified Mankin score (proteoglycan content),[2],0.5±0.3

# — PMC4024982 (International Journal of Nanomedicine, 2014)
